Like-named read-outs stand apart in the source and are kept apart here.
What was measured:
[1] = Pharmacokinetic study; assay type: in vivo, Sprague-Dawley rats; conditions: for Cmax / MRT / Tmax / half-life: Sprague-Dawley, rat, inhaled or intranasal, 3.5 mg/kg; for Frel: relative to silibinin solution; for AUCtotal / CL: silibinin 3.5 mg/kg, NPs 2.5 mg/kg by microspray aerosolizer
[2] = Toxicity experiment; assay type: in vivo, Sprague-Dawley rats; conditions: daily for 2 weeks; SB 3.5 mg/kg, NPs 2.5 mg/kg
Method in brief: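 Sprague-Dawley rats, n = 6 per group, were dosed daily for 2 weeks with free test compound (3.5 mg/kg), folate-conjugated nanoparticles (2.5 mg/kg), or saline via the caudal vein. Food and water were given freely. After 2 weeks, rats were sacrificed and lungs, liver, kidneys and spleen were weighed. Body-weight gain was recorded, and the organ index (mg/g) was calculated from organ weights.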

[3] = cited from earlier work
[4] = Serum biochemical parameters during NNK lung cancer induction; assay type: in vivo, Sprague-Dawley rats
Method in brief: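 NNK was given to Sprague-Dawley rats (200–250 g) as […]. Tail-vein blood was clotted 30 min at RT, spun 20 min at 1200 rpm, and serum stored at −80 °C. TBARS: TCA/TBA/HCl at 95 °C for 15 min, […]. SOD: epinephrine in carbonate buffer pH 9.2, A295, reported as units/mg protein.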

`COc1cc(C2Oc3cc([C@H]4Oc5cc(O)cc(O)c5C(=O)[C@@H]4O)ccc3OC2CO)ccc1O` (stereo partly drawn) [silibinin] gave a Cmax ([1]; lung) of 32500 ± 25800 ng/mL, an MRT ([1]; lung) of 3.88 ± 0.87 h and a Tmax ([1]; lung) of 1 ± 2.21 h. The half-life ([1]; lung) was 4.3 ± 0.58 h, the Cmax ([1]; plasma) was 23600 ± 13200 ng/mL and the MRT ([1]; plasma) was 4.25 ± 1.05 h. For the same compound, the Tmax ([1]; plasma) was 1 ± 2.21 h, the half-life ([1]; plasma) was 8.9 ± 1.25 h and the Frel ([1]; lung kinetics) was 1. The AUCtotal ([1]; lung kinetics) was 745.2 ± 102.5 µg·h/mL, the CL ([1]; lung kinetics) was 0.57 ± 1.02 h⁻¹ and the “time to reach peak” value ([1]; lungs) was 1 h. The “time to reach peak” value ([1]; plasma) was 1 h, the Frel ([1]; plasma kinetics) was 1 and the AUCtotal ([1]; plasma kinetics) was 978.5 ± 118.52 µg·h/mL. For the same compound, the CL ([1]; plasma kinetics) was 0.87 ± 0.89 h⁻¹, the increment in weight [2] was 29.85 ± 3.21 g and the kidney organ index [2] was 3.78 mg/g. For the same compound, the liver organ index [2] was 39.52 mg/g, the lung organ index [2] was 6.27 mg/g and the spleen organ index [2] was 7.42 mg/g. The Tmax ([3]; after oral administration) was 2 to 4 h, the half-life ([3]; after oral administration) was 6 h and the “oral rate of absorption” value ([3]; conventional silibinin) was 23–47%.
With `CN(CCCC(=O)c1cccnc1)N=O` [NNK, 4-(methylnitrosamino)-1-(3-pyridyl)-1-butanone] the “increase of MDA content in sera vs control” value (from here on “increase of MDA content”) ([4]; 2 months) was 4.21%, the “reduction of SOD activity vs control” value ([4]; 2 months) was 10.437% and the “increase of MDA content” value ([4]; 3 months) was 21.4%. The “reduction of SOD activity vs control” value ([4]; 3 months) was 29.16%, the “increase of MDA content” value ([4]; 4 months) was 35.16% and the “reduction of SOD activity vs control” value ([4]; 4 months) was 45.21%.
